# In the library only some 2.6% were active in any assay of this set; here they are far more common.
# HTR1E antagonist: 5-HT1E (human) receptor antagonism; CHO 5-HT1E Ga15 NFAT-bla reporter, FRET, antagonist; inhibition, % at 6 µM; 65,000 tested, 0.99% active; AID 571;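 active = inhibition above a set limit, the mean inhibition across every tested compound plus 3 SD, cut at about 29% in these data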;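 note: signal is the 460 over 535 nm emission ratio of beta-lactamase substrate; 0% = agonist plus DMSO wells and 100% = wells without agonist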
# 5HT1a antag: antagonists of human 5-HT1a serotonin receptor. P08908. CHO 5-HT1a Ga15 NFAT-bla reporter, antagonist mode. inhibition, % at 10 µM. 62,000 tested, 0.68% active;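 active = inhibition above the mean of all tested compounds plus 3 SD, cut at about 43% in these data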;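 note: receptor stimulated by 5-CT agonist at 100 nM near EC80; beta-lactamase reporter measured by ratiometric fluorescence of a cleavable substrate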
# Target sequence (P08908 whole entry, looked up): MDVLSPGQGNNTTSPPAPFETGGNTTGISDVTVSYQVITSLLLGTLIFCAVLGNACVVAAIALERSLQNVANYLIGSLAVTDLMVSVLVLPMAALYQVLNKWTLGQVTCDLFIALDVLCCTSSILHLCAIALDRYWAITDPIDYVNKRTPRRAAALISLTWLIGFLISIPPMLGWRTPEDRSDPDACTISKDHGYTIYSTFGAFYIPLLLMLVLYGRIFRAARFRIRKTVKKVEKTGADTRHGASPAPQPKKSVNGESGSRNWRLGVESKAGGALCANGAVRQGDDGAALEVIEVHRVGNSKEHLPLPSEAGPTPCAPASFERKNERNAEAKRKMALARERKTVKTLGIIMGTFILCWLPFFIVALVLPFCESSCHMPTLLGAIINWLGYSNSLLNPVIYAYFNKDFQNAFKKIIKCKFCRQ
# HEK293 NFkB inh: lowers PMA/ionomycin-induced NF-kB signal in HEK293 cells; HEK-293 NF-kB luciferase reporter, luminescence; inhibition, % at 3 µM; 62,000 tested, 0.21% active; AID 465;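 active = inhibition above the mean of all tested compounds plus 3 SD, cut at about 40% in these data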;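 note: 0% = stimulated DMSO wells and 100% = 10 µM reference inhibitor 5653914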
#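 System – HEK-293 cells with stable firefly luciferase reporter driven by four HIV NF-kB elements · Doses – one dose, 3 µM · Schedule – 1 h compound pre-incubation, 16 h PMA/ionomycin at 37 °C · Technique – luminescence from luciferase substrate reagent · Measure – percent inhibition normalized per plate to DMSO and reference-inhibitor controls · Replicates – tested once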
# HTR1E agonist: activates the human 5-HT1E serotonin receptor | P28566 | CHO 5-HT1E Ga15 NFAT-bla reporter, FRET; 0% DMSO wells, 100% control agonist wells | activation, % at 6 µM | 65,000 tested, 0.69% active;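 active = activation above a set limit, the screen-wide mean activation plus 3 SD, cut at about 8.5% in these data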;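 note: 100% = positive control agonist at 1 µM giving full maximal response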
# HTR1A agonist: activates the human 5-HT1a serotonin receptor; CHO 5-HT1a Ga15 NFAT-bla reporter, FRET ratio; 0% basal, 100% maximal reference agonist; P08908; activation, % at 10 µM; 65,000 tested, 0.56% active;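 active = activation above the screen-wide mean activation plus 3 SD, cut at about 19% in these data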;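 note: 0% = DMSO wells and 100% = 5-CT at EC100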
# * marks the source's active call; other numbers are inactive results; . = no result shown.
SMILES,HTR1E antagonist,5HT1a antag,HEK293 NFkB inh,HTR1E agonist,HTR1A agonist
CCCCc1nc(N2CCOCC2)c(C#N)c2c1COC(C)(C)C2,4,.,.,0,-1
CN(C)Cc1cc(CCNC(=O)c2ccc(Cl)cc2)ccc1O,7,27,14,14*,-3
Cc1cc(C)nc(NC(=O)CN2C(=O)c3ccccc3C2=O)n1,-5,1,15,0,-4
CCCOc1ccccc1C1CC(=O)NC2=C1C(=O)CCC2 (configuration not stated),13,12,7,0,-3
CN(C)c1ccc(-c2nn3c(-c4ccc(Cl)cc4Cl)nnc3s2)cc1,37*,17,6,-1,0
CCC(C)(C)n1nnnc1CN1CCN(c2nc3cc(OC)ccc3cc2C#N)CC1,2,5,1,1,0
COc1cc(C2C(C#N)=C(N)Oc3cc(N(C)C)ccc32)cc2c1OCO2 (configuration not stated),43*,4,63*,0,-2
COc1cc(OC)cc(C(=O)NCC2CCCO2)c1 (configuration not stated),-5,-5,-5,-1,-2
CC(=O)Nc1ccc(CN2CCN(c3cccc(C(F)(F)F)c3)CC2)cc1,3,10,5,23*,9
Cn1c(C(=O)N(Cc2ccccc2)Cc2ccccn2)cc2sccc21,2,22,18,-1,1
N#CC1=C(N)N(c2ccccc2)C(c2ccco2)C1(C#N)C#N (configuration not stated),27,22,14,-2,42*
Nc1cc(OC(=O)c2cccs2)nn1S(=O)(=O)c1ccccc1,-1,8,4,-1,-3
COc1ccc(N(CC(=O)NCc2cccs2)S(=O)(=O)c2c(C)nn(C)c2C)cc1,34*,-15,5,1,-2
Cc1cccc(N2C(N)=C(C#N)C(C#N)(C#N)C2c2ccccc2)c1 (configuration not stated),42*,6,2,1,-1
CN1CCN(C(=O)c2ccc3c(c2)N(Cc2cccc(Cl)c2)C(=O)c2ccccc2S3=O)CC1 (configuration not stated),-1,7,1,15*,-1
CCN(CC)CCCNc1cc2n(c(=O)n1)CCc1cc(OC)c(OC)cc1-2,0,-3,13,0,0
Cc1ccc(C(=O)CSc2nnc(COc3cccc4cccnc34)o2)cc1,10,-3,18,0,-2
CCOC(=O)C1CCN(C(=O)CSc2nnc(-c3ccco3)n2-c2ccccc2)CC1,2,-3,-3,0,-4
COc1cc(S(=O)(=O)N(Cc2ccco2)C2CCCC2)ccc1-n1cnnn1,2,1,3,-1,-2
O=C(NCCCN1CCN(c2cccc(Cl)c2)CC1)c1cccc(N2CCCC2=O)c1,0,89*,12,2,2
COc1cccc(-n2c(SCC(=O)NC(C)(C)C)nnc2-c2ccoc2C)c1,3,1,7,0,-1
Cc1ccc(NCc2nnc(SCC(=O)NCCc3ccccc3)n2C)cc1,-7,-8,6,0,-4
COc1cc(OC)cc(-c2cc3nc(C)c(CCC(=O)NC(C)CCc4ccco4)c(C)n3n2)c1 (configuration not stated),9,18,14,0,-2
Cn1nnc(-c2ccc(OCc3ccccc3F)cc2)n1,4,-12,-40,13*,-2
O=C(Nc1nc2c(s1)CCCC2)c1cccs1,-5,4,-46,0,-1
SMILES,HTR1E antagonist,5HT1a antag,HEK293 NFkB inh,HTR1E agonist,HTR1A agonist
Cc1ccc(N(C)C(=O)N2CCN(c3ccccn3)CC2)cc1,-12,10,26,0,-1
Fc1cccc(-c2cc3nc4c(c(N5CCOCC5)n3n2)CCCC4)c1,30*,21,15,-1,-2
O=C(Nc1ccc(S(=O)(=O)NCc2ccco2)cc1)c1ccc2ccccc2n1,4,49*,10,0,-1
CCOC(=O)c1sc(NS(=O)(=O)c2ccc(NC(C)=O)cc2)nc1C,-1,-10,30,0,0
Cc1c(C(=O)OCC(=O)c2c(N)n(CC(C)C)c(=O)n(C)c2=O)oc2ccccc12,7,43*,6,0,0
O=C(CSc1nnc2sc3ccccc3n12)NCc1ccc2c(c1)OCO2,7,-10,7,0,1
